The values below come from ChEMBL document CHEMBL1156185, “A class of 3S-2-aminoacyltetrahydro-beta-carboline-3-carboxylic acids: their facile synthesis, inhibition for platelet activation, and high in vivo anti-thrombotic potency” (J Med Chem, 2010).

The nature of experiment [1]: Antiplatelet aggregation activity against platelet-activating factor-induced pig platelet aggregation after 5 mins by aggregometer. It counts as functional, cell-based. The note with it: Sus scrofa. In a few lines: (§1)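 Pig blood from six pigs was spun at 1000 rpm for 10 min to give PRP, then at 1500g for 10 min to give PPP. PRP was adjusted to 2 × 10⁸ platelets/mL with autologous PPP. Test agent or NS was added at final 100 µM–1 nM. Agonists were at final concentrations of ADP 10 µM, AA 350 µM, PAF 0.1 µM and thrombin 0.1 U/mL. Light-transmission peak was read at 37 °C over 5 min, in sextuplicate. IC50 was taken from the concentration–inhibition curve.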

Experiment [2] can be described thus: Antiplatelet aggregation activity against arachidonic acid-induced pig platelet aggregation after 5 mins by aggregometer. It counts as functional, cell-based. The note with it: Sus scrofa. In a few lines:
as §1

Experiment [3] is described as follows: Antiplatelet aggregation activity against ADP-induced pig platelet aggregation after 5 mins by aggregometer. Format: functional, cell-based. The note with it: Sus scrofa. In a few lines: as §1
Experiment [4] is described as follows: Antiplatelet aggregation activity against thrombin-induced pig platelet aggregation after 5 mins by aggregometer. Format: functional, cell-based. The following applies: Sus scrofa. In a few lines: as §1
The subject of experiment [5] is Platelet. Briefly: Ratio of IC50 for arachidonic acid-induced pig platelet aggregation to IC50 for ADP-induced pig platelet aggregation. Format: functional, Sus scrofa. In a few lines: (§2)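 Fold ratios of IC50 values. Each IC50 came from pig PRP (2 × 10⁸ platelets/mL) light-transmission aggregometry at 37 °C for 5 min, in sextuplicate, with final ADP 10 µM, AA 350 µM, PAF 0.1 µM or thrombin 0.1 U/mL.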

Experiment [6] concerns Platelet. Nature of the experiment: Ratio of IC50 for platelet-activating factor-induced pig platelet aggregation to IC50 for ADP-induced pig platelet aggregation. It counts as functional, Sus scrofa. In a few lines:
as §2

Experiment [7] relates to Platelet. Nature of the experiment: Ratio of IC50 for thrombin-induced pig platelet aggregation to IC50 for ADP-induced pig platelet aggregation. It counts as functional, Sus scrofa. In a few lines: as §2
Experiment [8] relates to Platelet. Briefly: Ratio of TCCA IC50 to compound IC50 for ADP-induced pig platelet aggregation. It counts as functional, Sus scrofa. In a few lines: as §2
The subject of the next experiment is Rattus norvegicus. Briefly: Antithrombotic activity in Wistar rat arterioveinos cannula model assessed as reduction of thrombus weight at 100 nmol/kg, iv. It counts as functional. In a few lines: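 Male Wistar rats, 250–300 g. Agents were dissolved in NS and kept on ice. Heparin sodium was injected into a thread-containing polyethylene cannula, then NS or agent was injected intravenously. The cannula joined the right carotid artery to the left jugular vein, and blood flowed through it for 15 min. Wet thrombus weight on the thread was recorded as mean ± SD, n = 12.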

Experiment [9] can be described thus: Antiplatelet aggregation activity against collagen-induced platelet. It counts as functional, cell-based.

For `N[C@@H](CS)C(=O)N1Cc2[nH]c3ccccc3c2C[C@H]1C(=O)O`, the IC50 (usually the concentration that gives 50% inhibition) in experiment [1] was found to be 14.7 nM; in [2] it was 24.4 nM; in [3] it was 7.1 nM; in experiment [4] it was 27.6 nM. The Ratio IC50 with Platelet [5] amounted to 3.4; in the experiment on Platelet [6], 2.1; with Platelet [7], 3.9; with Platelet [8] it was 99. The Thrombus weight in the experiment on Rattus norvegicus came to 15.25 mg.
Regarding `N[C@@H](Cc1ccccc1)C(=O)N1Cc2[nH]c3ccccc3c2C[C@H]1C(=O)O`, the IC50 in experiment [1] is 19 nM; in experiment [2], 28.6 nM; in [3], 9.8 nM; in [4] it was 30.2 nM. Besides, the Ratio IC50 in the experiment with Platelet [5] was determined as 2.9; in the experiment on Platelet [6], 1.9; in the experiment on Platelet [7], 3.1; with Platelet [8] it was 72. For the same compound, in the experiment with Rattus norvegicus, the Thrombus weight amounted to 17.25 mg.
As for `NCCCC[C@H](N)C(=O)N1Cc2[nH]c3ccccc3c2C[C@H]1C(=O)O`, the IC50 in experiment [1] came out at 17 nM; in experiment [2], 30.1 nM; in [3] it was 11.1 nM; in [4], 33.4 nM. For the same compound, the “Ratio IC50” value with Platelet [5] stood at 2.7; in the experiment on Platelet [6], 1.5; in the experiment with Platelet [7], 3; in the experiment on Platelet [8] it was 63. Also, in the experiment with Rattus norvegicus, the Thrombus weight turned out to be 16.54 mg.
Take `Cc1nccc2c1[nH]c1ccccc12` [HARMAN]: the IC50 in experiment [9] is more than 130 µM.
As to `CC(C)[C@H](N)C(=O)N1Cc2[nH]c3ccccc3c2C[C@H]1C(=O)O`, the IC50 in experiment [1] is 17.7 nM; in experiment [2], 27.3 nM; in [3], 7.8 nM; in [4] it was 32.5 nM. Further, the Ratio IC50 in the experiment on Platelet [5] was 3.5; in the experiment with Platelet [6], 2.3; in the experiment on Platelet [7], 4.2; in the experiment with Platelet [8] it was 90. Also, in the experiment with Rattus norvegicus, the Thrombus weight is 18.56 mg.
In the case of `C[C@H](N)C(=O)N1Cc2[nH]c3ccccc3c2C[C@H]1C(=O)O`, the IC50 in experiment [1] came out at 13.6 nM; in [2], 24.6 nM; in experiment [3], 6.71 nM; in experiment [4], 27.4 nM. In addition, the Ratio IC50 with Platelet [5] stood at 3.7; with Platelet [6], 2; in the experiment on Platelet [7] it was 4.1; in the experiment with Platelet [8] it was 104. For the same compound, the Thrombus weight in the experiment on Rattus norvegicus is given as 14.61 mg.
Regarding `N=C(N)NCCC[C@H](N)C(=O)N1Cc2[nH]c3ccccc3c2C[C@H]1C(=O)O`, the IC50 in [1] was 18.2 nM; in [2], 27.5 nM; in [3], 9.47 nM; in [4], 29.7 nM. Besides, the Ratio IC50 came out at 2.9 with Platelet [5], 1.9 in the experiment with Platelet [6], 3.1 in the experiment on Platelet [7] and 74 with Platelet [8]. Besides, the Thrombus weight in the experiment with Rattus norvegicus was determined as 16.68 mg.
As to `N[C@@H](Cc1ccc(O)cc1)C(=O)N1Cc2[nH]c3ccccc3c2C[C@H]1C(=O)O`, the IC50 was found to be 15.1 nM in experiment [1], 25.2 nM in experiment [2], 7.76 nM in [3] and 28.4 nM in [4]. The Ratio IC50 with Platelet [5] stood at 3.2; with Platelet [6] it was 1.9; in the experiment with Platelet [7] it was 3.7; with Platelet [8], 90. In addition, in the experiment with Rattus norvegicus, the Thrombus weight is listed as 15.49 mg.
In the case of `N[C@@H](CCC(=O)O)C(=O)N1Cc2[nH]c3ccccc3c2C[C@H]1C(=O)O`, the IC50 in experiment [1] turned out to be 14.8 nM; in experiment [2], 29.6 nM; in [3], 10.2 nM; in experiment [4], 30.9 nM. The Ratio IC50 amounted to 2.9 in the experiment on Platelet [5], 1.4 in the experiment on Platelet [6], 3 in the experiment with Platelet [7] and 68 with Platelet [8]. Further, the Thrombus weight in the experiment on Rattus norvegicus is reported as 16.6 mg.
With `N[C@@H](Cc1cnc[nH]1)C(=O)N1Cc2[nH]c3ccccc3c2C[C@H]1C(=O)O`, the IC50 in [1] came out at 15.5 nM; in experiment [2], 24.9 nM; in experiment [3], 7.31 nM; in [4] it was 29 nM. For the same compound, the Ratio IC50 in the experiment on Platelet [5] is 3.4; in the experiment with Platelet [6], 2.1; with Platelet [7], 4; in the experiment with Platelet [8], 96. Besides, the Thrombus weight in the experiment with Rattus norvegicus was determined as 15.89 mg.
As to `COc1ccc2c3c([nH]c2c1)C(C)=NCC3` [HARMALINE], the IC50 in experiment [9] was more than 130 µM.
On the same count and under the same terms, in the case of `c1ccc2c(c1)[nH]c1cnccc12` [NORHARMANE] it was more than 130 µM.
In the case of `C[C@@H](O)[C@H](N)C(=O)N1Cc2[nH]c3ccccc3c2C[C@H]1C(=O)O`, the IC50 in experiment [1] turned out to be 14.8 nM; in experiment [2] it was 24.6 nM; in experiment [3], 7.81 nM; in [4], 27.8 nM. Moreover, the Ratio IC50 in the experiment with Platelet [5] stood at 3.1; in the experiment with Platelet [6], 1.9; with Platelet [7], 3.6; in the experiment on Platelet [8], 90. Moreover, the Thrombus weight in the experiment on Rattus norvegicus was determined as 15.72 mg.
Regarding `N[C@@H](CO)C(=O)N1Cc2[nH]c3ccccc3c2C[C@H]1C(=O)O`, the IC50 is 16.1 nM in experiment [1], 26.2 nM in [2], 8.66 nM in experiment [3] and 30.8 nM in [4]. Also, the Ratio IC50 with Platelet [5] came to 3; with Platelet [6], 1.9; with Platelet [7] it was 3.6; with Platelet [8], 81. For the same compound, the Thrombus weight in the experiment with Rattus norvegicus was 16.25 mg.
On to `NC(=O)C[C@H](N)C(=O)N1Cc2[nH]c3ccccc3c2C[C@H]1C(=O)O`, for which the IC50 in [1] amounted to 16.2 nM; in experiment [2], 28.9 nM; in experiment [3], 9.19 nM; in experiment [4] it was 30 nM. For the same compound, the Ratio IC50 in the experiment with Platelet [5] turned out to be 3.2; with Platelet [6] it was 1.8; in the experiment with Platelet [7], 3.3; in the experiment on Platelet [8], 76. The Thrombus weight in the experiment with Rattus norvegicus worked out at 16.34 mg.
Take `N[C@@H](Cc1c[nH]c2ccccc12)C(=O)N1Cc2[nH]c3ccccc3c2C[C@H]1C(=O)O`: the half-maximal inhibitory concentration (IC50) is 16.8 nM in experiment [1], 27.9 nM in [2], 10.4 nM in experiment [3] and 29.6 nM in experiment [4]. The “Ratio IC50” value was found to be 2.7 with Platelet [5], 1.6 in the experiment with Platelet [6], 2.8 with Platelet [7] and 67 in the experiment on Platelet [8]. Also, in the experiment with Rattus norvegicus, the Thrombus weight turned out to be 18.43 mg.
For the compound `NC(=O)CC[C@H](N)C(=O)N1Cc2[nH]c3ccccc3c2C[C@H]1C(=O)O`, the IC50 was determined as 17.2 nM in experiment [1], 28.2 nM in [2], 7.7 nM in [3] and 30.1 nM in experiment [4]. The Ratio IC50 in the experiment with Platelet [5] amounted to 3.7; in the experiment on Platelet [6] it was 2.2; with Platelet [7], 3.9; in the experiment on Platelet [8] it was 91. For the same compound, the Thrombus weight in the experiment with Rattus norvegicus stood at 17.3 mg.
In the case of `NCC(=O)N1Cc2[nH]c3ccccc3c2C[C@H]1C(=O)O`, the IC50 in [1] came to 16.8 nM; in experiment [2], 26.5 nM; in experiment [3], 8.56 nM; in [4], 31.9 nM. The Ratio IC50 amounted to 3.1 in the experiment on Platelet [5], 2 with Platelet [6], 3.7 in the experiment on Platelet [7] and 82 in the experiment with Platelet [8]. In addition, the Thrombus weight with Rattus norvegicus was found to be 19.29 mg.
Turning to `N[C@@H](CC(=O)O)C(=O)N1Cc2[nH]c3ccccc3c2C[C@H]1C(=O)O`, the IC50 in [1] is 13.1 nM; in [2], 24 nM; in experiment [3] it was 6.62 nM; in experiment [4], 26.6 nM. For the same compound, the Ratio IC50 in the experiment with Platelet [5] was 3.6; in the experiment on Platelet [6], 2; in the experiment with Platelet [7], 4; in the experiment with Platelet [8], 106. Moreover, the Thrombus weight with Rattus norvegicus is 14.4 mg.
